Measured values from ChEMBL document CHEMBL1926651, “Design, synthesis, antiviral and cytostatic evaluation of novel isoxazolidine nucleotide analogues with a 1,2,3-triazole linker” (Eur J Med Chem, 2012).
The source made the active and inactive calls. No cut-off for these calls is given here.

Tests used:
Human betaherpesvirus 5 [1] = assay: Antiviral activity against Human cytomegalovirus AD169 infected in human HEL cells assessed as inhibition of viral plaque formation at 250 uM; assay type: functional, organism-based
CCRF-CEM = assay: Cytotoxicity against human CEM cells 3 days by coulter counting; assay type: functional; settings: 72 h
In short: (§1)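 Cells were suspended at 300,000–500,000 cells/mL and added 1:1 to compound dilutions. Incubation was at 37 °C, 2 days for L1210 and 3 days for CEM, HeLa and HEL. Cells were counted with a Coulter counter. CC50 is the concentration inhibiting cell proliferation by 50%.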

Human alphaherpesvirus 1 [2] = assay: Antiviral activity against thymidine kinase-deficient acv-resistant Herpes simplex virus 1 KOS infected in human HEL cells assessed as inhibition of viral plaque formation at 250 uM; assay type: functional, organism-based
[3] = test system: Vesicular stomatitis virus; assay: Antiviral activity against Vesicular stomatitis virus infected in human Hela cells assessed as inhibition of viral plaque formation at 250 uM; assay type: functional, organism-based
[4] = test system: Respiratory syncytial virus; assay: Antiviral activity against Respiratory syncytial virus infected in human HeLa cells assessed as inhibition of viral plaque formation at 250 uM; assay type: functional, organism-based
In short: (§2)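 Confluent host cell monolayers were inoculated with 100 CCID50 of virus in the presence of test compound at serial dilutions (250, 50, 10, … μM). Viral cytopathicity was scored once it reached completion in untreated virus-infected controls.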

Sindbis virus = assay: Antiviral activity against Sindbis virus infected in african green monkey Vero cells assessed as inhibition of viral plaque formation at 250 uM; assay type: functional, organism-based; in short: as §2
L1210 = assay: Cytotoxicity against mouse L1210 cells 2 days by coulter counting; assay type: functional; settings: L1210, 48 h; in short: as §1
Punta Toro virus = assay: Antiviral activity against Punta Toro virus infected in african green monkey Vero cells assessed as inhibition of viral plaque formation at 250 uM; assay type: functional, organism-based
[5] = test system: Human immunodeficiency virus 2; assay: Antiviral activity against Human immunodeficiency virus 2 infected in human CEM cells assessed as inhibition of virus-induced giant cell formation after 4 days by microscopic analysis; assay type: functional, organism-based; settings: CCRF-CEM
In short: (§3)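 CEM cells at about 3 × 10⁵ cells/cm³ were infected with 100 CCID50/mL of HIV-1(IIIB) or HIV-2(ROD), then seeded into wells holding test compound dilutions. After 4 days at 37 °C, virus-induced giant cell formation was scored microscopically.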

Coxsackievirus B4 [6] = assay: Antiviral activity against Coxsackievirus B4 infected in african green monkey Vero cells assessed as inhibition of viral plaque formation at 250 uM; assay type: functional, organism-based; in short: as §2
Human alphaherpesvirus 2 = assay: Antiviral activity against Herpes simplex virus 2 G infected in human HEL cells assessed as inhibition of viral plaque formation at 250 uM; assay type: functional, organism-based; settings: strain G
HeLa = assay: Cytotoxicity against human HeLa cells 3 days by coulter counting; assay type: functional; settings: 72 h; in short: as §1
[7] = test system: Mammalian orthoreovirus 1; assay: Antiviral activity against Reovirus-1 infected in african green monkey Vero cells assessed as inhibition of viral plaque formation at 250 uM; assay type: functional, organism-based; in short: as §2
Human alphaherpesvirus 1 [8] = assay: Antiviral activity against Herpes simplex virus 1 KOS infected in human HEL cells assessed as inhibition of viral plaque formation at 250 uM; assay type: functional, organism-based; in short: as §2
Human alphaherpesvirus 3 [9] = assay: Antiviral activity against thymidine kinase-deficient Varicella Zoster virus 07/1 infected in human HEL cells assessed as inhibition of viral plaque formation at 250 uM; assay type: functional, organism-based
Human respirovirus 3 = assay: Antiviral activity against Parainfluenza-3 virus infected in african green monkey Vero cells assessed as inhibition of viral plaque formation at 250 uM; assay type: functional, organism-based; in short: as §2
HEL = assay: Cytotoxicity against human HEL cells 3 days by coulter counting; assay type: functional; settings: 72 h; in short: as §1
Feline coronavirus = assay: Antiviral activity against Feline coronavirus infected in CrFK cells assessed as inhibition of viral plaque formation at 250 uM; assay type: functional, organism-based; in short: as §2
Coxsackievirus B4 [10] = assay: Antiviral activity against Coxsackievirus B4 infected in human HeLa cells assessed as inhibition of viral plaque formation at 250 uM; assay type: functional, organism-based; in short: as §2
Felid alphaherpesvirus 1 = assay: Antiviral activity against Felid herpesvirus 1 infected in CrFK cells assessed as inhibition of viral plaque formation at 250 uM; assay type: functional, organism-based; in short: as §2
Human alphaherpesvirus 3 [11] = assay: Antiviral activity against thymidine kinase-positive Varicella Zoster virus Oka infected in human HEL cells assessed as inhibition of viral plaque formation at 250 uM; assay type: functional, cell-based; settings: strain Oka vaccine
[12] = test system: Human immunodeficiency virus 1; assay: Antiviral activity against Human immunodeficiency virus 1 infected in human CEM cells assessed as inhibition of virus-induced giant cell formation after 4 days by microscopic analysis; assay type: functional, organism-based; settings: CCRF-CEM; in short: as §3
Vaccinia virus = assay: Antiviral activity against Vaccinia virus infected in human HEL cells assessed as inhibition of viral plaque formation at 250 uM; assay type: functional, organism-based; settings: Orthopoxvirus vaccinia; in short: as §2
Human betaherpesvirus 5 [13] = assay: Antiviral activity against Human cytomegalovirus Davis infected in human HEL cells assessed as inhibition of viral plaque formation at 250 uM; assay type: functional, organism-based
[14] = test system: Vesicular stomatitis virus; assay: Antiviral activity against Vesicular stomatitis virus infected in human HEL cells assessed as inhibition of viral plaque formation at 250 uM; assay type: functional, organism-based; in short: as §2

CCOP(=O)(OCC)[C@@H]1C[C@@H](n2cc(Cn3cnc4c(N)ncnc43)nn2)ON1C (racemic)
Activity (Human betaherpesvirus 5 [1]): inactive
CC50 (CCRF-CEM): > 250 µM
Activity (Human alphaherpesvirus 1 [2]): inactive
Activity [3]: inactive
Activity [4]: inactive
Activity (Sindbis virus): inactive
CC50 (L1210): 140 µM
Activity (Punta Toro virus): inactive
Activity [5]: inactive
Activity (Coxsackievirus B4 [6]): inactive
Activity (Human alphaherpesvirus 2): inactive
CC50 (HeLa): > 250 µM
Activity [7]: inactive
Activity (Human alphaherpesvirus 1 [8]): inactive
Activity (Human alphaherpesvirus 3 [9]): inactive
Activity (Human respirovirus 3): inactive
CC50 (HEL): > 100 µM
Activity (Feline coronavirus): inactive
Activity (Coxsackievirus B4 [10]): inactive
Activity (Felid alphaherpesvirus 1): inactive
Activity (Human alphaherpesvirus 3 [11]): inactive
Activity [12]: inactive
Activity (Vaccinia virus): inactive
Activity (Human betaherpesvirus 5 [13]): inactive
Activity [14]: inactive

CCOP(=O)(OCC)[C@@H]1C[C@H](n2cc(Cn3ccc(=O)[nH]c3=O)nn2)ON1C (racemic)
Activity (Human betaherpesvirus 5 [1]): inactive
CC50 (CCRF-CEM): > 250 µM
Activity (Human alphaherpesvirus 1 [2]): inactive
Activity [3]: inactive
Activity [4]: inactive
Activity (Sindbis virus): inactive
CC50 (L1210): 235 µM
Activity (Punta Toro virus): inactive
Activity [5]: inactive
Activity (Coxsackievirus B4 [6]): inactive
Activity (Human alphaherpesvirus 2): inactive
CC50 (HeLa): > 250 µM
Activity [7]: inactive
Activity (Human alphaherpesvirus 1 [8]): inactive
Activity (Human alphaherpesvirus 3 [9]): inactive
Activity (Human respirovirus 3): inactive
CC50 (HEL): > 100 µM
Activity (Feline coronavirus): inactive
Activity (Coxsackievirus B4 [10]): inactive
Activity (Felid alphaherpesvirus 1): inactive
Activity (Human alphaherpesvirus 3 [11]): inactive
Activity [12]: inactive
Activity (Vaccinia virus): inactive
Activity (Human betaherpesvirus 5 [13]): inactive
Activity [14]: inactive

CCOP(=O)(OCC)[C@@H]1C[C@H](n2cc(Cn3cc(C)c(=O)[nH]c3=O)nn2)ON1C (racemic)
Activity (Human betaherpesvirus 5 [1]): inactive
CC50 (CCRF-CEM): > 250 µM
Activity (Human alphaherpesvirus 1 [2]): inactive
Activity [3]: inactive
Activity [4]: inactive
Activity (Sindbis virus): inactive
CC50 (L1210): 280 µM
Activity (Punta Toro virus): inactive
Activity [5]: inactive
Activity (Coxsackievirus B4 [6]): inactive
Activity (Human alphaherpesvirus 2): inactive
CC50 (HeLa): > 250 µM
Activity [7]: inactive
Activity (Human alphaherpesvirus 1 [8]): inactive
Activity (Human alphaherpesvirus 3 [9]): inactive
Activity (Human respirovirus 3): inactive
CC50 (HEL): > 100 µM
Activity (Feline coronavirus): inactive
Activity (Coxsackievirus B4 [10]): inactive
Activity (Felid alphaherpesvirus 1): inactive
Activity (Human alphaherpesvirus 3 [11]): inactive
Activity [12]: inactive
Activity (Vaccinia virus): inactive
Activity (Human betaherpesvirus 5 [13]): inactive
Activity [14]: inactive

CCOP(=O)(OCC)[C@@H]1C[C@@H](n2cc(Cn3ccc(=O)[nH]c3=O)nn2)ON1C (relative stereo)
Activity (Human betaherpesvirus 5 [1]): inactive
CC50 (CCRF-CEM): > 250 µM
Activity (Human alphaherpesvirus 1 [2]): inactive
Activity [3]: inactive
Activity [4]: inactive
Activity (Sindbis virus): inactive
CC50 (L1210): > 250 µM
Activity (Punta Toro virus): inactive
Activity [5]: inactive
Activity (Coxsackievirus B4 [6]): inactive
Activity (Human alphaherpesvirus 2): inactive
CC50 (HeLa): ≥ 250 µM
Activity [7]: inactive
Activity (Human alphaherpesvirus 1 [8]): inactive
Activity (Human alphaherpesvirus 3 [9]): inactive
Activity (Human respirovirus 3): inactive
CC50 (HEL): > 100 µM
Activity (Feline coronavirus): inactive
Activity (Coxsackievirus B4 [10]): inactive
Activity (Felid alphaherpesvirus 1): inactive
Activity (Human alphaherpesvirus 3 [11]): inactive
Activity [12]: inactive
Activity (Vaccinia virus): inactive
Activity (Human betaherpesvirus 5 [13]): inactive
Activity [14]: inactive

CCOP(=O)(OCC)[C@@H]1C[C@@H](n2cc(Cn3cc(C)c(=O)[nH]c3=O)nn2)ON1C (relative stereo)
Activity (Human betaherpesvirus 5 [1]): inactive
CC50 (CCRF-CEM): > 250 µM
Activity (Human alphaherpesvirus 1 [2]): inactive
Activity [3]: inactive
Activity [4]: inactive
Activity (Sindbis virus): inactive
CC50 (L1210): ≥ 250 µM
Activity (Punta Toro virus): inactive
Activity [5]: inactive
Activity (Coxsackievirus B4 [6]): inactive
Activity (Human alphaherpesvirus 2): inactive
CC50 (HeLa): > 250 µM
Activity [7]: inactive
Activity (Human alphaherpesvirus 1 [8]): inactive
Activity (Human alphaherpesvirus 3 [9]): inactive
Activity (Human respirovirus 3): inactive
CC50 (HEL): > 100 µM
Activity (Feline coronavirus): inactive
Activity (Coxsackievirus B4 [10]): inactive
Activity (Felid alphaherpesvirus 1): inactive
Activity (Human alphaherpesvirus 3 [11]): inactive
Activity [12]: inactive
Activity (Vaccinia virus): inactive
Activity (Human betaherpesvirus 5 [13]): inactive
Activity [14]: inactive

CCOP(=O)(OCC)[C@@H]1C[C@@H](n2cc(Cn3ccc(NC(C)=O)nc3=O)nn2)ON1C (relative stereo)
Activity (Human betaherpesvirus 5 [1]): inactive
CC50 (CCRF-CEM): > 250 µM
Activity (Human alphaherpesvirus 1 [2]): inactive
Activity [3]: inactive
Activity [4]: inactive
Activity (Sindbis virus): inactive
CC50 (L1210): ≥ 250 µM
Activity (Punta Toro virus): inactive
Activity [5]: inactive
Activity (Coxsackievirus B4 [6]): inactive
Activity (Human alphaherpesvirus 2): inactive
CC50 (HeLa): > 250 µM
Activity [7]: inactive
Activity (Human alphaherpesvirus 1 [8]): inactive
Activity (Human alphaherpesvirus 3 [9]): inactive
Activity (Human respirovirus 3): inactive
CC50 (HEL): > 100 µM
Activity (Feline coronavirus): inactive
Activity (Coxsackievirus B4 [10]): inactive
Activity (Felid alphaherpesvirus 1): inactive
Activity (Human alphaherpesvirus 3 [11]): inactive
Activity [12]: inactive
Activity (Vaccinia virus): inactive
Activity (Human betaherpesvirus 5 [13]): inactive
Activity [14]: inactive

CCOP(=O)(OCC)[C@@H]1C[C@@H](n2cc(C(=O)OC)nn2)ON1C (relative stereo)
Activity (Human betaherpesvirus 5 [1]): inactive
CC50 (CCRF-CEM): > 250 µM
Activity (Human alphaherpesvirus 1 [2]): inactive
Activity [3]: inactive
Activity [4]: inactive
Activity (Sindbis virus): inactive
CC50 (L1210): 191 µM
Activity (Punta Toro virus): inactive
Activity [5]: inactive
Activity (Coxsackievirus B4 [6]): inactive
Activity (Human alphaherpesvirus 2): inactive
CC50 (HeLa): > 250 µM
Activity [7]: inactive
Activity (Human alphaherpesvirus 1 [8]): inactive
Activity (Human alphaherpesvirus 3 [9]): inactive
Activity (Human respirovirus 3): inactive
CC50 (HEL): > 100 µM
Activity (Feline coronavirus): inactive
Activity (Coxsackievirus B4 [10]): inactive
Activity (Felid alphaherpesvirus 1): inactive
Activity (Human alphaherpesvirus 3 [11]): inactive
Activity [12]: inactive
Activity (Vaccinia virus): inactive
Activity (Human betaherpesvirus 5 [13]): inactive
Activity [14]: inactive

CCOP(=O)(OCC)[C@@H]1C[C@H](n2cc(Cn3ccc(NC(C)=O)nc3=O)nn2)ON1C (relative stereo)
Activity (Human betaherpesvirus 5 [1]): inactive
CC50 (CCRF-CEM): > 250 µM
Activity (Human alphaherpesvirus 1 [2]): inactive
Activity [3]: inactive
Activity [4]: inactive
Activity (Sindbis virus): inactive
CC50 (L1210): > 250 µM
Activity (Punta Toro virus): inactive
Activity [5]: inactive
Activity (Coxsackievirus B4 [6]): inactive
Activity (Human alphaherpesvirus 2): inactive
CC50 (HeLa): > 250 µM
Activity [7]: inactive
Activity (Human alphaherpesvirus 1 [8]): inactive
Activity (Human alphaherpesvirus 3 [9]): inactive
Activity (Human respirovirus 3): inactive
CC50 (HEL): > 100 µM
Activity (Feline coronavirus): inactive
Activity (Coxsackievirus B4 [10]): inactive
Activity (Felid alphaherpesvirus 1): inactive
Activity (Human alphaherpesvirus 3 [11]): inactive
Activity [12]: inactive
Activity (Vaccinia virus): inactive
Activity (Human betaherpesvirus 5 [13]): inactive
Activity [14]: inactive
